Assay results as given in ChEMBL document CHEMBL3414513, “Synthesis and biological evaluation of betulonic acid derivatives as antitumor agents” (Eur J Med Chem, 2015).
The source made the active and inactive calls. The calls are words filed in the database; no cut-off is given here.

How the values were obtained:
[1] = system: A-375; assay: Selectivity index, ratio of IC50 for mouse NIH/3T3 cells to IC50 for human A375 cells; type: functional
Summary of the method: (§1)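 Index is the IC50 in normal NIH3T3 cells divided by the IC50 in each cancer line. […] HCPT and adriamycin were used as positive controls.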

[2] = system: Bcap37; assay: Selectivity index, ratio of IC50 for mouse NIH/3T3 cells to IC50 for human Bcap37 cells; type: functional; summary of the method: as §1
[3] = system: A-375; assay: Cytotoxicity against human A375 cells after 72 hrs by MTT assay; type: functional, cell-based; settings: for IC50: A-375, 72 h
Summary of the method: (§2)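 Cancer lines grown in RPMI 1640 with 10% heat-inactivated FBS, 37 °C, 5% CO2. Cells trypsinized at 80-90% confluence, seeded at 2×10^3/well overnight, then given compounds (DMSO stocks diluted in medium) at various concentrations for 72 h at 37 °C. Controls: 0.1% DMSO negative, adriamycin positive. MTT (5 mg/ml) added for 4 h, formazan dissolved in SDS 12 h, A595 read. IC50 from dose-response curves.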

[4] = system: MCF7; assay: Selectivity index, ratio of IC50 for mouse NIH/3T3 cells to IC50 for human MCF7 cells; type: functional; summary of the method: as §1
[5] = system: PC-3; assay: Selectivity index, ratio of IC50 for mouse NIH/3T3 cells to IC50 for human PC3 cells; type: functional; summary of the method: as §1
[6] = system: Bcap37; assay: Cytotoxicity against human Bcap37 cells after 72 hrs by MTT assay; type: functional, cell-based; settings: for IC50: Bcap37, 72 h; summary of the method: as §2
[7] = system: MGC-803; assay: Cytotoxicity against human MGC803 cells after 72 hrs by MTT assay; type: functional, cell-based; settings: for IC50: MGC-803, 72 h; summary of the method: as §2
[8] = system: MGC-803; assay: Selectivity index, ratio of IC50 for mouse NIH/3T3 cells to IC50 for human MGC803 cells; type: functional; summary of the method: as §1
[9] = system: MCF7; assay: Cytotoxicity against human MCF7 cells after 72 hrs by MTT assay; type: functional, cell-based; settings: for IC50: MCF7, 72 h; summary of the method: as §2
[10] = (§3) Cytotoxicity against human PC3 cells after 72 hrs by MTT assay; type: functional, cell-based; settings: PC-3, 72 h
Summary of the method: as §2, with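 “Cells” for “Cancer lines grown in RPMI 1640 with 10% heat-inactivated FBS, 37 °C, 5% CO2. Cells”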

[11] = system: PC-3; assay: as §3; type: functional, cell-based
Summary of the method: as §2, with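 “Cells” for “Cancer lines grown in RPMI 1640 with 10% heat-inactivated FBS, 37 °C, 5% CO2. Cells”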

[12] = system: MGC-803; assay: Induction of apoptosis in human MGC803 cells assessed as DNA fragmentation at 10 uM after 48 hrs by TUNEL assay; type: functional, cell-based
Summary of the method: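 MGC-803 cells seeded at 5×10^4 cells/mL in 6-well plates; medium replaced with fresh medium plus 10% FBS and compound (10 µM, 48 h), DMSO negative control. Fixed in 4% paraformaldehyde 40 min, permeabilized 2 min on ice, peroxidase quenched (0.3% H2O2/methanol, 20 min RT), TdT/biotin-dUTP 60 min 37 °C, streptavidin-HRP 30 min, then DAB. Brown precipitate under light microscopy scored apoptotic.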

[13] = system: MGC-803; assay: Induction of apoptosis in human MGC803 cells assessed as appearance of compact condensed and crescent shaped cells at 10 uM after 48 hrs by Hoechst 33258 staining-based fluorescence microscopic analysis; type: functional, cell-based
Summary of the method: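 MGC-803 cells seeded at 5×10^4 cells/mL in 6-well plates; medium replaced with fresh medium plus 10% FBS and compound (10 µM, 48 h), DMSO negative control. Cells washed, fixed in 4% paraformaldehyde 10 min, stained with Hoechst 33258 for 5 min, washed, then nuclear morphology viewed by fluorescence microscopy (excitation 350 nm, emission 460 nm).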

Structure (SMILES)	Ratio IC50 [1]	Ratio IC50 [2]	Activity [3]	IC50 [3] [µM]	Ratio IC50 [4]	Ratio IC50 [5]	Activity [6]	IC50 [6] [µM]	Activity [7]	IC50 [7] [µM]	Ratio IC50 [8]	Activity [9]	IC50 [9] [µM]	IC50 [10] [µM]	Activity [11]	Activity [12]	Activity [13]
C=C(C)[C@@H]1CC[C@]2(C(=O)OCCN3CCN(C(=O)c4ccccc4C)CC3)CC[C@]3(C)[C@H](CC[C@@H]4[C@@]5(C)CCC(=O)C(C)(C)[C@@H]5CC[C@]43C)[C@@H]12	4.69	3.3	Dose-dependent effect	4.5	3.91	2.43	Dose-dependent effect	6.4	Dose-dependent effect	4.5	4.69	Dose-dependent effect	5.4	8.7	Dose-dependent effect		
C=C(C)[C@@H]1CC[C@]2(C(=O)OCCCCN3CCCC3)CC[C@]3(C)[C@H](CC[C@@H]4[C@@]5(C)CCC(=O)C(C)(C)[C@@H]5CC[C@]43C)[C@@H]12	3.38	6.11	Dose-dependent effect	8.5	5.31	4.28	Dose-dependent effect	4.7	Dose-dependent effect	4	7.18	Dose-dependent effect	5.4	6.7	Dose-dependent effect		
CC[C@@]1(O)C(=O)OCc2c1cc1n(c2=O)Cc2cc3cc(O)ccc3nc2-1 [HYDROXYCAMPTOTHECIN]			Dose-dependent effect	27.8			Dose-dependent effect	28.1	Dose-dependent effect	29.1			48.2	34.5	Dose-dependent effect	Active	Active
C=C(C)[C@@H]1CC[C@]2(C(=O)OCCN3CCN(C(=O)c4c(F)cccc4Cl)CC3)CC[C@]3(C)[C@H](CC[C@@H]4[C@@]5(C)CCC(=O)C(C)(C)[C@@H]5CC[C@]43C)[C@@H]12			Dose-dependent effect	8.4			Dose-dependent effect	7.5	Dose-dependent effect	5.3		Dose-dependent effect	8.1	9.3	Dose-dependent effect		
C=C(C)[C@@H]1CC[C@]2(C(=O)OCCBr)CC[C@]3(C)[C@H](CC[C@@H]4[C@@]5(C)CCC(=O)C(C)(C)[C@@H]5CC[C@]43C)[C@@H]12			Dose-dependent effect	> 20			Dose-dependent effect	> 20	Dose-dependent effect	> 20		Dose-dependent effect	> 20	> 20	Dose-dependent effect		
C=C(C)[C@@H]1CC[C@]2(C(=O)OCCN3CCN(C(=O)c4ccccc4)CC3)CC[C@]3(C)[C@H](CC[C@@H]4[C@@]5(C)CCC(=O)C(C)(C)[C@@H]5CC[C@]43C)[C@@H]12	6.41	5.46	Dose-dependent effect	6.3	8.6	9.85	Dose-dependent effect	7.4	Dose-dependent effect	5.3	7.62	Dose-dependent effect	4.7	4.1	Dose-dependent effect		
C=C(C)[C@@H]1CC[C@]2(C(=O)OCCN3CCN(C(=O)c4ccc(F)c(F)c4)CC3)CC[C@]3(C)[C@H](CC[C@@H]4[C@@]5(C)CCC(=O)C(C)(C)[C@@H]5CC[C@]43C)[C@@H]12	2.57	4.74	Dose-dependent effect	7.2	5	4.02	Dose-dependent effect	3.9	Dose-dependent effect	4.4	4.2	Dose-dependent effect	3.7	4.6	Dose-dependent effect		
C=C(C)[C@@H]1CC[C@]2(C(=O)OCCCCN(CC)CC)CC[C@]3(C)[C@H](CC[C@@H]4[C@@]5(C)CCC(=O)C(C)(C)[C@@H]5CC[C@]43C)[C@@H]12	2.54	4.5	Dose-dependent effect	9.2	2.96	5.32	Dose-dependent effect	5.2	Dose-dependent effect	3.8	6.15	Dose-dependent effect	7.9	4.4	Dose-dependent effect		
C=C(C)[C@@H]1CC[C@]2(C(=O)OCCCN3CCCCC3)CC[C@]3(C)[C@H](CC[C@@H]4[C@@]5(C)CCC(=O)C(C)(C)[C@@H]5CC[C@]43C)[C@@H]12			Dose-dependent effect	9.5			Dose-dependent effect	9.5	Dose-dependent effect	6.3		Dose-dependent effect	6.6	5.7	Dose-dependent effect		
